Experimental data: ChEMBL document CHEMBL4130405, “Iridoid Glycosides from the Twigs of Sambucus williamsii var. coreana and Their Biological Activities” (J Nat Prod, 2017)

system: A549; assay: Cytotoxicity against human A549 cells after 48 hrs by SRB assay; format: functional, cell-based; details: A549, 48 h
Method in brief: (§1)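 Cells from ATCC were seeded and left 24 h at 37 °C under 5% CO2. Attached cells were then exposed for 48 h to serial dilutions of 30, 10, 3, 1, 0.3 and 0.1 μM. Cells were fixed with cold 10% TCA at 4 °C for 1 h and stained with 0.4% SRB for 30 min at room temperature. Dye was solubilized in 10 mM Tris base (pH 10.5) and absorbance read at 520 nm. Etoposide served as positive control. IC50 is the mean ± SD of three independent experiments.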

Row | SMILES | IC50
1 | CC(C)CC(=O)O[C@@H]1OC=C(CO[C@@H]2O[C@H](CO)[C@@H](O)[C@H](O)[C@H]2OC(=O)/C=C\c2ccc(O)cc2)[C@H]2CC[C@](O)(CO)[C@@H]12 | > 10 µM
2 | CC(=O)OC[C@@]1(O)CC[C@@H]2C(CO[C@@H]3O[C@H](CO)[C@@H](O)[C@H](O)[C@H]3OC(=O)/C=C\c3ccc(O)cc3)=CO[C@@H](OC(=O)CC(C)C)[C@@H]21 | > 10 µM
3 | C=C1[C@@H]2O[C@@H](OC)[C@@H]3[C@@H](O2)[C@@H](O)C[C@H]13 | > 10 µM
4 | C=C1[C@@H]2O[C@@H](OC)[C@@H]3[C@H](CC[C@H]13)O2 | > 10 µM
5 | CC(C)CC(=O)O[C@@H]1OC=C(CO[C@@H]2O[C@H](CO)[C@@H](O)[C@H](O)[C@H]2OC(=O)/C=C/c2ccc(O)cc2)[C@H]2CC[C@](O)(CO)[C@@H]12 | > 10 µM

system: BV-2; assay: Antineuroinflammatory activity in mouse BV2 cells assessed as inhibition of LPS-induced nitric oxide production pretreated for 30 mins followed by LPS-stimulation after 24 hrs by Griess assay; format: functional, cell-based; details: not given
Method in brief: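 BV-2 microglia were pretreated with compound for 30 min, then stimulated with LPS (100 ng/mL) for 24 h. Nitrite in the supernatant was mixed with an equal volume of Griess reagent (1% sulfanilamide, 0.1% naphthylethylenediamine in 5% phosphoric acid) for 10 min and read at 570 nm. Values were quantified against a sodium nitrite standard curve. L-NMMA served as positive control. IC50 is the concentration giving 50% inhibition of NO production; three independent experiments.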

Row | IC50 | SMILES
6 | 110 µM | C=C1[C@@H]2O[C@@H](OC)[C@@H]3[C@@H](O2)[C@@H](O)C[C@H]13
7 | 94.2 µM | C=C1[C@@H]2O[C@@H](OC)[C@@H]3[C@H](CC[C@H]13)O2

More lines, now with the values behind:

Row | SMILES | IC50
8 | CC(C)CC(=O)O[C@@H]1OC=C(CO[C@@H]2O[C@H](CO)[C@@H](O)[C@H](O)[C@H]2OC(=O)/C=C\c2ccc(O)cc2)[C@H]2CC[C@](O)(CO)[C@@H]12 | 0.9 to 0.95 µM
9 | CC(=O)OC[C@@]1(O)CC[C@@H]2C(CO[C@@H]3O[C@H](CO)[C@@H](O)[C@H](O)[C@H]3OC(=O)/C=C\c3ccc(O)cc3)=CO[C@@H](OC(=O)CC(C)C)[C@@H]21 | 1.2 to 1.22 µM
10 | CC(C)CC(=O)O[C@@H]1OC=C(CO[C@@H]2O[C@H](CO)[C@@H](O)[C@H](O)[C@H]2OC(=O)/C=C/c2ccc(O)cc2)[C@H]2CC[C@](O)(CO)[C@@H]12 | 45.5 µM

system: not listed separately; assay: Cytotoxicity against rat C6 cells assessed as cell viability at 20 uM after 24 hrs by MTT assay relative to control; format: cell-based; details: read-out: Activity
Method in brief: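 C6 glioma cells were kept in DMEM with 10% FBS and seeded at 1 × 10^5 cells/well. After 24 h, cells were treated with 20 μM compound in DMEM with 2% FBS for 24 h. MTT reagent was added for 1 h at 37 °C, formazan dissolved in DMSO and absorbance read at 570 nm. Results are percent, mean ± SD of three independent experiments.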

Row | SMILES | viability at 24 h, 20 µM
11 | CC(C)CC(=O)O[C@@H]1OC=C(CO[C@@H]2O[C@H](CO)[C@@H](O)[C@H](O)[C@H]2OC(=O)/C=C\c2ccc(O)cc2)[C@H]2CC[C@](O)(CO)[C@@H]12 | 102%
12 | CC(=O)OC[C@@]1(O)CC[C@@H]2C(CO[C@@H]3O[C@H](CO)[C@@H](O)[C@H](O)[C@H]3OC(=O)/C=C\c3ccc(O)cc3)=CO[C@@H](OC(=O)CC(C)C)[C@@H]21 | 104%
13 | C=C1[C@@H]2O[C@@H](OC)[C@@H]3[C@@H](O2)[C@@H](O)C[C@H]13 | 111%
14 | C=C1[C@@H]2O[C@@H](OC)[C@@H]3[C@H](CC[C@H]13)O2 | 106%
15 | CC(C)CC(=O)O[C@@H]1OC=C(CO[C@@H]2O[C@H](CO)[C@@H](O)[C@H](O)[C@H]2OC(=O)/C=C/c2ccc(O)cc2)[C@H]2CC[C@](O)(CO)[C@@H]12 | 115%

system: SK-MEL-2; assay: Cytotoxicity against human SK-MEL-2 cells after 48 hrs by SRB assay; format: functional, cell-based; details: SK-MEL-2, 48 h; method in brief: as §1

Row | SMILES | IC50
16 | CC(C)CC(=O)O[C@@H]1OC=C(CO[C@@H]2O[C@H](CO)[C@@H](O)[C@H](O)[C@H]2OC(=O)/C=C\c2ccc(O)cc2)[C@H]2CC[C@](O)(CO)[C@@H]12 | 8.4 µM
17 | CC(=O)OC[C@@]1(O)CC[C@@H]2C(CO[C@@H]3O[C@H](CO)[C@@H](O)[C@H](O)[C@H]3OC(=O)/C=C\c3ccc(O)cc3)=CO[C@@H](OC(=O)CC(C)C)[C@@H]21 | 5.2 µM
18 | C=C1[C@@H]2O[C@@H](OC)[C@@H]3[C@@H](O2)[C@@H](O)C[C@H]13 | > 10 µM
19 | C=C1[C@@H]2O[C@@H](OC)[C@@H]3[C@H](CC[C@H]13)O2 | > 10 µM
20 | CC(C)CC(=O)O[C@@H]1OC=C(CO[C@@H]2O[C@H](CO)[C@@H](O)[C@H](O)[C@H]2OC(=O)/C=C/c2ccc(O)cc2)[C@H]2CC[C@](O)(CO)[C@@H]12 | > 10 µM

system: BT-549; assay: Cytotoxicity against human BT549 cells after 48 hrs by SRB assay; format: functional, cell-based; details: BT-549, 48 h; method in brief: as §1

Row | SMILES | IC50
21 | CC(C)CC(=O)O[C@@H]1OC=C(CO[C@@H]2O[C@H](CO)[C@@H](O)[C@H](O)[C@H]2OC(=O)/C=C\c2ccc(O)cc2)[C@H]2CC[C@](O)(CO)[C@@H]12 | 8.7 µM
22 | CC(=O)OC[C@@]1(O)CC[C@@H]2C(CO[C@@H]3O[C@H](CO)[C@@H](O)[C@H](O)[C@H]3OC(=O)/C=C\c3ccc(O)cc3)=CO[C@@H](OC(=O)CC(C)C)[C@@H]21 | 4 µM
23 | C=C1[C@@H]2O[C@@H](OC)[C@@H]3[C@@H](O2)[C@@H](O)C[C@H]13 | > 10 µM
24 | C=C1[C@@H]2O[C@@H](OC)[C@@H]3[C@H](CC[C@H]13)O2 | > 10 µM
25 | CC(C)CC(=O)O[C@@H]1OC=C(CO[C@@H]2O[C@H](CO)[C@@H](O)[C@H](O)[C@H]2OC(=O)/C=C/c2ccc(O)cc2)[C@H]2CC[C@](O)(CO)[C@@H]12 | > 10 µM

system: not listed separately; assay: Cytotoxicity against mouse BV2 cells assessed as cell viability at 20 uM by MTT assay relative to control; format: cell-based, BV-2; details: read-out: Activity
Method in brief: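 Viability of LPS-activated BV-2 cells was measured after 24 h treatment with 20 μM compound. Read-out was MTT, expressed as percent. Values are means ± SD of three independent experiments.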

Row | SMILES | viability at 20 µM
26 | CC(C)CC(=O)O[C@@H]1OC=C(CO[C@@H]2O[C@H](CO)[C@@H](O)[C@H](O)[C@H]2OC(=O)/C=C\c2ccc(O)cc2)[C@H]2CC[C@](O)(CO)[C@@H]12 | 103%
27 | CC(=O)OC[C@@]1(O)CC[C@@H]2C(CO[C@@H]3O[C@H](CO)[C@@H](O)[C@H](O)[C@H]3OC(=O)/C=C\c3ccc(O)cc3)=CO[C@@H](OC(=O)CC(C)C)[C@@H]21 | 130%
28 | C=C1[C@@H]2O[C@@H](OC)[C@@H]3[C@@H](O2)[C@@H](O)C[C@H]13 | 36%
29 | C=C1[C@@H]2O[C@@H](OC)[C@@H]3[C@H](CC[C@H]13)O2 | 104%
30 | CC(C)CC(=O)O[C@@H]1OC=C(CO[C@@H]2O[C@H](CO)[C@@H](O)[C@H](O)[C@H]2OC(=O)/C=C/c2ccc(O)cc2)[C@H]2CC[C@](O)(CO)[C@@H]12 | 102%

system: C6; assay: Induction of NGF secretion in rat C6 cells at 20 uM after 24 hrs by ELISA relative to control; format: functional; details: not given
Method in brief: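 C6 glioma cells were seeded at 1 × 10^5 cells/well in DMEM with 10% FBS. After 24 h, cells were exposed to 20 μM compound in DMEM with 2% FBS for 24 h. NGF secreted into the conditioned medium was measured by ELISA as percent of untreated control (100%). 6-Shogaol served as positive control. Data are mean ± SD of three independent experiments in triplicate.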

Row | SMILES | Activity
31 | CC(C)CC(=O)O[C@@H]1OC=C(CO[C@@H]2O[C@H](CO)[C@@H](O)[C@H](O)[C@H]2OC(=O)/C=C\c2ccc(O)cc2)[C@H]2CC[C@](O)(CO)[C@@H]12 | 147%
32 | CC(=O)OC[C@@]1(O)CC[C@@H]2C(CO[C@@H]3O[C@H](CO)[C@@H](O)[C@H](O)[C@H]3OC(=O)/C=C\c3ccc(O)cc3)=CO[C@@H](OC(=O)CC(C)C)[C@@H]21 | 134.1%
33 | C=C1[C@@H]2O[C@@H](OC)[C@@H]3[C@@H](O2)[C@@H](O)C[C@H]13 | 152.6%
34 | C=C1[C@@H]2O[C@@H](OC)[C@@H]3[C@H](CC[C@H]13)O2 | 133.4%
35 | CC(C)CC(=O)O[C@@H]1OC=C(CO[C@@H]2O[C@H](CO)[C@@H](O)[C@H](O)[C@H]2OC(=O)/C=C/c2ccc(O)cc2)[C@H]2CC[C@](O)(CO)[C@@H]12 | 130.4%

system: SK-OV-3; assay: Cytotoxicity against human SKOV3 cells after 48 hrs by SRB assay; format: functional, cell-based; details: SK-OV-3, 48 h; method in brief: as §1

Row | SMILES | IC50
36 | CC(C)CC(=O)O[C@@H]1OC=C(CO[C@@H]2O[C@H](CO)[C@@H](O)[C@H](O)[C@H]2OC(=O)/C=C\c2ccc(O)cc2)[C@H]2CC[C@](O)(CO)[C@@H]12 | > 10 µM
37 | CC(=O)OC[C@@]1(O)CC[C@@H]2C(CO[C@@H]3O[C@H](CO)[C@@H](O)[C@H](O)[C@H]3OC(=O)/C=C\c3ccc(O)cc3)=CO[C@@H](OC(=O)CC(C)C)[C@@H]21 | 7.5 µM
38 | C=C1[C@@H]2O[C@@H](OC)[C@@H]3[C@@H](O2)[C@@H](O)C[C@H]13 | > 10 µM
39 | C=C1[C@@H]2O[C@@H](OC)[C@@H]3[C@H](CC[C@H]13)O2 | > 10 µM
40 | CC(C)CC(=O)O[C@@H]1OC=C(CO[C@@H]2O[C@H](CO)[C@@H](O)[C@H](O)[C@H]2OC(=O)/C=C/c2ccc(O)cc2)[C@H]2CC[C@](O)(CO)[C@@H]12 | > 10 µM
